In the library only some 2.9% were active in any assay of this set; here they are far more common.
HSP90 inh = blocks HSP90-mediated luciferase refolding in reticulocyte lysate. Rabbit reticulocyte lysate, luciferase refolding luminescence, 3 h. inhibition, % at 5.6 µM. hit rate 0.91% among 290,000;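 active means inhibition above the screen-wide mean plus 3 SD, computed separately per campaign, cut at about 16% in these data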;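 further: 0% = DMSO wells and 100% = 60 µM geldanamycin wells; inhibitors lower the luminescence because luciferase stays unfolded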
SENP6 inh = SENP6 protease inhibition; Q9GZR1; Recombinant SENP6 catalytic domain, aminoluciferin luminescence; inhibition, % at 10 µM; hit rate 1.8% among 330,000; AID 2599;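 active means inhibition above about 50% at the single tested dose, limit read from the data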;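 further: plate controls were DMSO wells with enzyme for no effect and DMSO wells lacking enzyme for full effect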
SENP7 inh = inhibitors of human SENP7 protease; inhibition, % at 5 µM; recombinant SENP7, Z-RLRGG-aminoluciferin luminescence, 40 min; Q9BQF6; hit rate 1.5% among 330,000;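 active means inhibition above about 50% at the single test dose, limit read from the data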;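 further: plate controls were DMSO with enzyme for no effect and no enzyme buffer wells for full effect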
SENP8 block-1 = inhibitors of human SENP8 protease. inhibition, % at 10 µM. AID 2540. purified SENP8, Z-RLRGG-aminoluciferin cleavage, luminescence. Q96LD8. hit rate 1.2% among 330,000; in the data active means inhibition above about 50%
Target sequence (Q96LD8 whole entry, looked up): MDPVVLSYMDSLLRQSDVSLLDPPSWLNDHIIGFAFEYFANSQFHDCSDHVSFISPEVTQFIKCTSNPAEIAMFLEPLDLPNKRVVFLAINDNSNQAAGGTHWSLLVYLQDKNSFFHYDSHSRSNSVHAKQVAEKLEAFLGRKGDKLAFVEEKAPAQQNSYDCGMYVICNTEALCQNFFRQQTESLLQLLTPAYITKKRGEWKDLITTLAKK
SENP1 inh = inhibitors of human SENP1 SUMO protease catalytic domain | inhibition, % at 10 µM | hit rate 0.21% among 360,000 | recombinant SENP1 catalytic domain, CyPet-SUMO1-YPet FRET cleavage | AID 624204;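 active means inhibition at least 30% at 10 µM, raw YFP signal under a set limit, fluorescence ratio 0.5 to 1.5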;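 further: 0% = enzyme with DMSO and 100% = no enzyme wells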
Target sequence (Q9P0U3 419-644 limits assumed): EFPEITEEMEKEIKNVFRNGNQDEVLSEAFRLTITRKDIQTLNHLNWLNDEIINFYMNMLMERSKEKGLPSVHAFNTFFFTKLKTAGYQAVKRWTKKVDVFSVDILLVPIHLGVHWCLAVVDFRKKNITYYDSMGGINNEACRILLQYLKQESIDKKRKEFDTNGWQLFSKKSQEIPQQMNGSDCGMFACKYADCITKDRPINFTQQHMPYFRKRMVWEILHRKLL
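Test system: recombinant human SENP1 catalytic domain, His6-tagged / Medium: pH 8 Tris buffer with EDTA, NaCl, BME, BSA, NP40, catalase / Also added: SUMO1 FRET substrate flanked by Cypet and Ypet, 25 nM / Times: 50 min reaction at room temperature / Signal: FRET, CFP and YFP emission / Control set: no-enzyme low control and enzyme-plus-DMSO high control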
SENP8 block-2 = blocks human SENP8 cleavage of Nedd8 substrate | hit rate 0.64% among 360,000 | inhibition, % at 20 µM | recombinant SENP8, Nedd8 substrate fluorescence | Q96LD8 | AID 602440; in the data active means inhibition mostly above about 40%, no sharp cut-off; inactive means mostly below about 27%
SENP8 confirm = human SENP8 inhibition, confirmed; Recombinant SENP8, Z-RLRGG-aminoluciferin luminescence, 60 min; hit rate 40% among 6,200; inhibition, % at 12.5 µM; shares compounds with SENP7 inh; AID 488912;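 active means mean inhibition across replicates above about 50%, limit read from the data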
SENP6 conf = human SENP6 inhibition, confirmed | shares compounds with SENP7 inh | recombinant SENP6, Z-RLRGG-aminoluciferin luminescence | inhibition, % at 12.5 µM | hit rate 58% among 6,200 | AID 488915
SENP7 confirm = confirmation of human SENP7 protease inhibitors. shares compounds with SENP7 inh. recombinant SENP7, Z-RLRGG-aminoluciferin luminescence, 40 min. inhibition, % at 12.5 µM. hit rate 69% among 6,200. AID 488917
Casp3 SENP sel = selectivity test for SENP inhibitors: human caspase-3 inhibition. shares compounds with SENP7 inh. purified caspase-3, Z-DEVD-aminoluciferin luminescence, 60 min. inhibition, % at 12.5 µM. hit rate 60% among 6,200;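 active means mean inhibition above about 50%, limit read from the data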;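 further: plate controls were enzyme with DMSO for no effect and wells without caspase-3 for full effect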
Luc interf = counter-screen for SENP inhibitors: luminescence interference; shares compounds with SENP7 inh; Pre-incubated SENP8/Z-RLRGG-aminoluciferin, luciferase luminescence interference; inhibition, % at 12.5 µM; hit rate 39% among 6,200; AID 488919;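 active means mean inhibition above about 50% when retested at one dose, limit read from the data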;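 further: plate controls were DMSO wells with completed reaction for no effect and substrate without enzyme for full effect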
* marks the source's active call; other numbers are inactive results; nt = no result given.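 How the source made its calls, unless noted: active means mean inhibition above about 50% in the one-dose retest (limit read from the data); inactive means the rest.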

SMILES	HSP90 inh	SENP6 inh	SENP7 inh	SENP8 block-1	SENP1 inh	SENP8 block-2	SENP8 confirm	SENP6 conf	SENP7 confirm	Casp3 SENP sel	Luc interf
C=CCOc1ccc(CNc2ccc3[nH]c(=O)[nH]c3c2)cc1	-3	15	3	-7	-3	-52	nt	nt	nt	nt	nt
CCCSc1nnc(CSc2nc3nc(C)cc(C)n3n2)o1	4	-14	-6	-2	1	8	nt	nt	nt	nt	nt
COc1ccccc1C(=O)Nc1nc2ccc(S(C)(=O)=O)cc2s1	-1	-20	13	-14	-2	-87	nt	nt	nt	nt	nt
O=C1NC(=O)/C(=C\c2ccc(Br)o2)S1	2	55*	2	36	4	-32	56*	51*	62*	52*	46
C/C(=N\OC(=O)c1ccc(Cl)cc1)c1nccs1	-2	72*	88*	28	5	8	28	28	65*	41	32
O=C(Nc1ccc(C(=O)O)cc1)Nc1cccc2ccccc12	1	58*	34	17	2	-74	38	34	65*	62*	34
CC(=O)N=Cc1c(C)c(C#N)c(=O)n(C)c1O	1	57*	14	10	-32	-16	-23	-18	-6	-5	-4
Cc1ccsc1C(C(=O)NC(C)(C)C)N(C(=O)c1csnn1)c1ccccc1 (stereo not given)	-2	-5	-10	0	1	7	nt	nt	nt	nt	nt
COc1ccc2c(c1)CCc1c(C(=O)NCCN3CCOCC3)noc1-2	4	6	0	5	1	-7	nt	nt	nt	nt	nt
COc1ccc(-n2c(N)c(C(=O)NCc3ccco3)c3nc4ccccc4nc32)cc1	3	4	4	7	-19	-279	nt	nt	nt	nt	nt
COc1cc(/C=C/c2ccc3cccc(O)c3n2)ccc1O	1	80*	51*	60*	-25	-282	71*	75*	92*	43	82*
COc1ccc(C(=O)Oc2cc(/C=N/NC(N)=S)ccc2OC)cc1	2	-2	3	10	0	18	nt	nt	nt	nt	nt
COc1ccc(-c2cc(-c3cc(C)ccc3O)[nH]n2)cc1	-2	72*	61*	56*	1	-1	75*	74*	88*	19	39
CC(=O)c1sc(N/N=C\c2ccc(N(C)C)cc2)nc1C	-1	77*	82*	31	-26	-301	20	54*	95*	48	16
CC(=O)NCC(=O)OCC(=O)c1ccc(Br)cc1	0	4	-2	-2	1	10	nt	nt	nt	nt	nt
O=c1[nH][nH]c(-c2ccccc2)c1-c1ccccc1	nt	nt	nt	nt	0	-92	nt	nt	nt	nt	nt
COc1cc(C(=O)Nc2ccc3c(c2)OCCO3)ccc1OC(F)F	-1	82*	77*	62*	2	11	6	71*	90*	76*	75*
CCOC(=O)c1cnn(-c2ncnc3c2oc2ccccc23)c1N	nt	16	73*	9	-2	15	2	8	32	44	12
O=C1/C(=C/c2cccc(F)c2)Oc2cc(O)ccc21	-3	52*	47	36	-19	-256	70*	64*	81*	44	34
Cn1c(COc2ccccc2Br)nc2ccccc21	1	69*	49	60*	2	14	52*	71*	91*	63*	31
